Results published in ChEMBL document CHEMBL3585321, “Synthesis and antimicrobial activity of chloramphenicol-polyamine conjugates” (Bioorg Med Chem, 2015).
Activity calls are given as the source filed them. No cut-off for these calls is given here.

Columns and labels:
Staphylococcus aureus [1] = test: Antibacterial activity against wild type Staphylococcus aureus assessed as inhibition of bacterial growth at antibacterial IC50 level in presence of 10 times IC50 levels of putrescine; assay type: functional, organism-based
How it was run: (§1)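 Cells started at A560 0.020 in M9 medium with drug at its own growth IC50, alone or with putrescine, spermidine or spermine at 10×IC50. Cultures run until the drug-free control reached A560 0.800. Growth given as percent of control optical density. At least three experiments, two replicates each, mean±SD, p<0.05.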

Staphylococcus aureus [2] = test: Antibacterial activity against wild type Staphylococcus aureus assessed as inhibition of bacterial growth at antibacterial IC50 level in presence of 10 times IC50 levels of spermine; assay type: functional, organism-based; how it was run: as §1
Escherichia coli [3] = test: Antibacterial activity against wild type Escherichia coli K-12 assessed as inhibition of bacterial growth at antibacterial IC50 level in presence of 10 times IC50 levels of putrescine; assay type: functional, organism-based; how it was run: as §1
Escherichia coli [4] = test: Antibacterial activity against wild type Escherichia coli K-12 assessed as inhibition of bacterial growth at antibacterial IC50 level in presence of 10 times IC50 levels of spermidine; assay type: functional, organism-based; how it was run: as §1
Staphylococcus aureus [5] = test: Antibacterial activity against wild type Staphylococcus aureus assessed as inhibition of bacterial growth at antibacterial IC50 level in presence of 10 times IC50 levels of spermidine; assay type: functional, organism-based; how it was run: as §1
Escherichia coli [6] = test: Antibacterial activity against wild type Escherichia coli K-12 assessed as inhibition of bacterial growth at antibacterial IC50 level in presence of 10 times IC50 levels of spermine; assay type: functional, organism-based; how it was run: as §1
Escherichia coli [7] = test: Antibacterial activity against Escherichia coli Rosetta(DE3) containing rare tRNA genes and chloramphenicol resistant gene in pLysS plasmid assessed as inhibition of bacterial growth; assay type: functional, organism-based
How it was run: (§2)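 IC50 from bacterial cultures grown in LB medium without drug or with drug across a range of concentrations, reported in μM. Three independent experiments, each with two replicates, given as mean±SD.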

[8] = Inhibition of Escherichia coli K-12 70S ribosome poly(U)-programmed ribosome (complex C) bearing tRNAPhe at E-site and Ac[3H]Phe-tRNA at P-site assessed as reduction in peptide bond formation using puromycin(S) substrate
Staphylococcus aureus [9] = test: Antibacterial activity against methicillin-resistant Staphylococcus aureus GRE2272 assessed as inhibition of bacterial growth; assay type: functional, organism-based
Escherichia coli [10] = test: Antibacterial activity against wild type Escherichia coli K-12 assessed as inhibition of bacterial growth; assay type: functional, organism-based
Escherichia coli [11] = test: Potency index, ratio of IC50 against wild type Escherichia coli K-12 to IC50 against Escherichia coli BL21(DE3) expressing delta-tolC gene; assay type: functional
Staphylococcus aureus [12] = test: Antibacterial activity against methicillin-resistant Staphylococcus aureus GRE2691 assessed as inhibition of bacterial growth; assay type: functional, organism-based
Escherichia coli [13] = test: Ratio of Vmax to Km for Escherichia coli chloramphenicol acetyltransferase assessed as coenzyme A formation using acetyl coenzyme A at 0.154 mM
Escherichia coli [14] = test: Antibacterial activity against Escherichia coli BL21(DE3) expressing delta-tolC gene assessed as inhibition of bacterial growth; assay type: functional, organism-based; how it was run: as §2
Escherichia coli [15] = test: Antibacterial activity against Escherichia coli lacking chromosomal rrn alleles and containing pKK35 plasmids possessing 23S rRNA A2058G mutant assessed as inhibition of bacterial growth; assay type: functional, organism-based
Staphylococcus aureus [16] = test: Antibacterial activity against wild type Staphylococcus aureus assessed as inhibition of bacterial growth; assay type: functional, organism-based
Escherichia coli [17] = test: Antibacterial activity against Escherichia coli lacking chromosomal rrn alleles and containing pKK35 plasmids possessing 23S rRNA A2503C mutant assessed as inhibition of bacterial growth; assay type: functional, organism-based
Escherichia coli [18] = test: Activity of Escherichia coli chloramphenicol acetyltransferase assessed as coenzyme A formation using acetyl coenzyme A at 0.154 mM
Staphylococcus aureus [19] = test: Antibacterial activity against methicillin-resistant Staphylococcus aureus GRE2372 assessed as inhibition of bacterial growth; assay type: functional, organism-based
Escherichia coli [20] = test: Reduction in spermidine content in Escherichia coli K-12 at 35.5 uM by UV and mass spectrometry (reference value: 1.63 +/- 0.5 umol/g w.w); assay type: functional
Escherichia coli [21] = test: Reduction in putrescine content in Escherichia coli K-12 at 35.5 uM by UV and mass spectrometry (reference value: 7.6 +/- 1.2 umol/g w.w); assay type: functional
Escherichia coli [22] = test: Reduction in putrescine content in Escherichia coli K-12 at 35.5 uM after 3 hrs by UV and mass spectrometry; assay type: functional; settings: K-12, 3 h
Escherichia coli [23] = test: Reduction in protein content in Escherichia coli K-12 at 35.5 uM (reference value: 57 +/- 6.35 mg/g w.w); assay type: functional
Escherichia coli K-12 [24] = test: Drug metabolism in Escherichia coli K-12 assessed as N8,N8-dibenzylspermidine formation at 35.5 uM by RP-HPLC method; assay type: ADME, organism-based; settings: escherichia coli k-12, in vivo
How it was run: (§3)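 Washed cells homogenized in 0.6 M HClO4 and centrifuged. Supernatant checked by RP-HPLC for released N8,N8-dibenzylspermidine.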

Escherichia coli K-12 [25] = test: Drug level in Escherichia coli K-12 at 35.5 uM by RP-HPLC method; assay type: ADME, organism-based; settings: in vivo
Escherichia coli [26] = test: Reduction in spermidine content in Escherichia coli K-12 at 35.5 uM after 3 hrs by UV and mass spectrometry; assay type: functional; settings: K-12, 3 h
Escherichia coli K-12 [27] = test: Drug level in Escherichia coli K-12 at 9.4 uM by RP-HPLC method; assay type: ADME, organism-based; settings: in vivo
Escherichia coli [28] = test: Reduction in spermidine content in Escherichia coli K-12 at 9.4 uM after 3 hrs by UV and mass spectrometry; assay type: functional; settings: K-12, 3 h
Escherichia coli [29] = test: Reduction in protein content in Escherichia coli K-12 at 9.4 uM (reference value: 57 +/- 6.35 mg/g w.w); assay type: functional
Escherichia coli [30] = test: Reduction in putrescine content in Escherichia coli K-12 at 9.4 uM by UV and mass spectrometry (reference value: 7.6 +/- 1.2 umol/g w.w); assay type: functional
Escherichia coli [31] = test: Reduction in spermidine content in Escherichia coli K-12 at 9.4 uM by UV and mass spectrometry (reference value: 1.63 +/- 0.5 umol/g w.w); assay type: functional
Escherichia coli K-12 [32] = test: Drug metabolism in Escherichia coli K-12 assessed as N8,N8-dibenzylspermidine formation at 9.4 uM by RP-HPLC method; assay type: ADME, organism-based; settings: escherichia coli k-12, in vivo; how it was run: as §3
Escherichia coli [33] = test: Reduction in putrescine content in Escherichia coli K-12 at 9.4 uM after 3 hrs by UV and mass spectrometry; assay type: functional; settings: K-12, 3 h

For NCCCCN(CCCN)C(=O)CCC(=O)N[C@H](CO)[C@H](O)c1ccc([N+](=O)[O-])cc1, the “growth inhibition (GI)” value (Staphylococcus aureus [1]) was “inactive”, the “growth inhibition (GI)” value (Staphylococcus aureus [2]) was “inactive” and the “growth inhibition (GI)” value (Escherichia coli [3]) was “inactive”. The “growth inhibition (GI)” value (Escherichia coli [4]) was “inactive”, the “growth inhibition (GI)” value (Staphylococcus aureus [5]) was “inactive” and the “growth inhibition (GI)” value (Escherichia coli [6]) was “inactive”.
With NCCCNCCCCNCCCNC(=O)CCC(=O)N[C@H](CO)[C@H](O)c1ccc([N+](=O)[O-])cc1 [listing 1 of 2 here] the “growth inhibition (GI)” value (Staphylococcus aureus [1]) was “inactive”, the “growth inhibition (GI)” value (Staphylococcus aureus [2]) was “inactive” and the “growth inhibition (GI)” value (Escherichia coli [3]) was “inactive”. The “growth inhibition (GI)” value (Escherichia coli [4]) was “inactive”, the “growth inhibition (GI)” value (Staphylococcus aureus [5]) was “inactive” and the “growth inhibition (GI)” value (Escherichia coli [6]) was “inactive”.
With O=C(N[C@H](CO)[C@H](O)c1ccc([N+](=O)[O-])cc1)C(Cl)Cl [CHLORAMPHENICOL] the IC50 (Escherichia coli [7]) was 110 µM, the Ki [8] was 880 nM and the “growth inhibition (GI)” value (Staphylococcus aureus [1]) was “Active”. For the same compound, the IC50 (Staphylococcus aureus [9]) was 8 µM, the IC50 (Escherichia coli [10]) was 6.2 µM and the “growth inhibition (GI)” value (Staphylococcus aureus [2]) was “Active”. The “Ratio IC50” value (Escherichia coli [11]) was 3, the “growth inhibition (GI)” value (Escherichia coli [3]) was “Active” and the IC50 (Staphylococcus aureus [12]) was 14.5 µM. For the same compound, the “growth inhibition (GI)” value (Escherichia coli [4]) was “Active”, the Vmax/Km (Escherichia coli [13]) was 0.139 min⁻¹ and the IC50 (Escherichia coli [14]) was 2 µM. The IC50 (Escherichia coli [15]) was 15.5 µM, the IC50 (Staphylococcus aureus [16]) was 3.1 µM and the “growth inhibition (GI)” value (Staphylococcus aureus [5]) was “Active”. The IC50 (Escherichia coli [17]) was 24.7 µM, the Km (Escherichia coli [18]) was 59.3 µM and the Vmax (Escherichia coli [18]) was 8.23 µM/min. The IC50 (Staphylococcus aureus [19]) was 6 µM and the “growth inhibition (GI)” value (Escherichia coli [6]) was “Active”.
With O=C(CCC(=O)N[C@H](CO)[C@H](O)c1ccc([N+](=O)[O-])cc1)NCCCNCCCCN(Cc1ccccc1)Cc1ccccc1 the IC50 (Escherichia coli [7]) was 42.5 µM, the Ki [8] was 600 nM and the Activity (Escherichia coli [20]) was 0.35 µmol/g. For the same compound, the “growth inhibition (GI)” value (Staphylococcus aureus [1]) was “inactive”, the IC50 (Staphylococcus aureus [9]) was greater than 100 µM and the IC50 (Escherichia coli [10]) was 35.5 µM. For the same compound, the Activity (Escherichia coli [21]) was 0.46 µmol/g, the “growth inhibition (GI)” value (Staphylococcus aureus [2]) was “inactive” and the inhibition at 35.5 µM (Escherichia coli [22]) was 90%. The “growth inhibition (GI)” value (Escherichia coli [3]) was “inactive”, the IC50 (Staphylococcus aureus [12]) was greater than 200 µM and the “growth inhibition (GI)” value (Escherichia coli [4]) was “inactive”. For the same compound, the Activity (Escherichia coli [23]) was 21.8 mg/g, the Vmax/Km (Escherichia coli [13]) was 0.085 min⁻¹ and the IC50 (Escherichia coli [14]) was 33.4 µM. For the same compound, the IC50 (Escherichia coli [15]) was 32.3 µM, the IC50 (Staphylococcus aureus [16]) was 13.7 µM and the “growth inhibition (GI)” value (Staphylococcus aureus [5]) was “inactive”. For the same compound, the Drug metabolism (Escherichia coli K-12 [24]) was “metabolite_notdetected”, the Drug uptake (Escherichia coli K-12 [25]) was 3.96 µM and the IC50 (Escherichia coli [17]) was 37.1 µM. The Km (Escherichia coli [18]) was 53.5 µM, the Vmax (Escherichia coli [18]) was 4.56 µM/min and the IC50 (Staphylococcus aureus [19]) was greater than 100 µM. For the same compound, the “growth inhibition (GI)” value (Escherichia coli [6]) was “inactive” and the inhibition at 35.5 µM (Escherichia coli [26]) was 95%.
With NCCCN(CCCCN(Cc1ccccc1)Cc1ccccc1)C(=O)CCC(=O)N[C@H](CO)[C@H](O)c1ccc([N+](=O)[O-])cc1 [listing 1 of 2 here] the IC50 (Escherichia coli [7]) was 19 µM, the Drug uptake (Escherichia coli K-12 [27]) was 1.06 µM and the IC50 (Staphylococcus aureus [9]) was 7 µM. It also gave an IC50 (Escherichia coli [10]) of 9.4 µM, an inhibition at 9.4 µM (Escherichia coli [28]) of 80% and an Activity (Escherichia coli [29]) of 13.1 mg/g. For the same compound, the Activity (Escherichia coli [30]) was 1.14 µmol/g, the IC50 (Staphylococcus aureus [12]) was 10 µM and the Activity (Escherichia coli [31]) was 0.47 µmol/g. For the same compound, the Drug metabolism (Escherichia coli K-12 [32]) was “metabolite_notdetected”, the IC50 (Escherichia coli [14]) was 9 µM and the IC50 (Escherichia coli [15]) was 9.4 µM. For the same compound, the IC50 (Staphylococcus aureus [16]) was 4.7 µM, the IC50 (Escherichia coli [17]) was 9.4 µM and the IC50 (Staphylococcus aureus [19]) was 9 µM. The inhibition at 9.4 µM (Escherichia coli [33]) was 75%.
In the case of NCCCN(CCCCN(Cc1ccccc1)Cc1ccccc1)C(=O)CCC(=O)N[C@H](CO)[C@H](O)c1ccc([N+](=O)[O-])cc1 [listing 2 of 2 here], the “growth inhibition (GI)” value (Staphylococcus aureus [1]) is reported as “inactive”, the “growth inhibition (GI)” value (Staphylococcus aureus [2]) is reported as “inactive” and the “growth inhibition (GI)” value (Escherichia coli [3]) is reported as “inactive”. The “growth inhibition (GI)” value (Escherichia coli [4]) was “inactive”, the Vmax/Km (Escherichia coli [13]) was 0.041 min⁻¹ and the “growth inhibition (GI)” value (Staphylococcus aureus [5]) was “inactive”. For the same compound, the Km (Escherichia coli [18]) was 37.7 µM, the Vmax (Escherichia coli [18]) was 1.54 µM/min and the “growth inhibition (GI)” value (Escherichia coli [6]) was “inactive”.
In the case of NCCCNCCCCNCCCNC(=O)CCC(=O)N[C@H](CO)[C@H](O)c1ccc([N+](=O)[O-])cc1 [listing 2 of 2 here], the IC50 (Escherichia coli [7]) is reported as greater than 200 µM, the IC50 (Staphylococcus aureus [9]) is reported as greater than 200 µM and the IC50 (Escherichia coli [10]) is reported as greater than 100 µM. For the same compound, the IC50 (Staphylococcus aureus [12]) was greater than 200 µM, the IC50 (Escherichia coli [14]) was greater than 100 µM and the IC50 (Escherichia coli [15]) was greater than 100 µM. The IC50 (Staphylococcus aureus [16]) was 45.3 µM, the IC50 (Escherichia coli [17]) was greater than 100 µM and the IC50 (Staphylococcus aureus [19]) was greater than 200 µM.
